This is a sample that favours compounds with a hit; in the whole collection about 2.9% have one here.
Apaf-1 inh = blocks human Apaf-1 apoptosome activity; AID 489030; reconstituted apoptosome caspase-3 activity, DEVD-Rh110 fluorescence; 330,000 compounds, 0.71% hits; inhibition, % at 20 µM; O14727; active = inhibition of at least 40% at 20 µM;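 note: plate controls were DMSO wells for no effect and DEVD-CHO caspase inhibitor wells for full effect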
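System: Apoptosome proteins | Medium: Hepes pH 7.5 with detergent and BSA | Also added: Cytochrome c trigger plus (Z-DEVD)2-Rh110 caspase-3 substrate | Incubation: 30 min compound preincubation, 50 min activation, room temperature | Detection: Rhodamine 110 fluorescence at Ex 480/Em 540 nm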
ZTA DNA inh = blocks Epstein-Barr virus ZTA, an EBNA-1 counter-screen; P03206; AID 2234; ZTA-DNA binding, fluorescence polarization; 320,000 compounds, 0.15% hits; inhibition, % at 11 µM; in the data active = inhibition above about 33%
Target sequence (P03206 whole entry, looked up): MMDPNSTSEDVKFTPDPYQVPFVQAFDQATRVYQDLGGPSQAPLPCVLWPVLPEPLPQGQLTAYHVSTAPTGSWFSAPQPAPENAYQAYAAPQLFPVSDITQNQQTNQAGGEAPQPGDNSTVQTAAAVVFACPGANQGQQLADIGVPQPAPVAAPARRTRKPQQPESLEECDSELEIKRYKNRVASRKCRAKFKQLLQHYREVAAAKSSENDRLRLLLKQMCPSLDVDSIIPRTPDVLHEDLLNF
PfGluPho inh = PfG6PD (Plasmodium falciparum) enzyme inhibition; PfGluPho enzyme, NADPH resazurin-diaphorase fluorescence; inhibition, % at 20 µM; 350,000 compounds, 0.78% hits;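 active = inhibition reaching at least a set limit at 20 µM in the primary screen, cut at about 59% in these data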;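 note: 0% = DMSO wells with substrate and 100% = DMSO wells lacking glucose-6-phosphate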
UBC13 inh = human UBC13 polyubiquitination inhibition; UBC13 polyubiquitin chain formation, TR-FRET; P61088; AID 485273; inhibition, % at 20 µM; 330,000 compounds, 0.47% hits; in the data active = inhibition above about 45%, passing the limit was not always enough
Target sequence (P61088 whole entry, looked up): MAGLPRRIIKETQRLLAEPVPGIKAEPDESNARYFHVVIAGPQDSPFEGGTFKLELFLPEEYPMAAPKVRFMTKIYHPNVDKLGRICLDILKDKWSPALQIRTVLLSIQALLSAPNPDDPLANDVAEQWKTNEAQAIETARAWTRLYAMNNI
PfM18AAP inh = blocks P. falciparum M18 aspartyl aminopeptidase; inhibition, % at 7.35 µM; recombinant PfM18AAP, H-Glu-NHMec fluorogenic cleavage; 290,000 compounds, 1.2% hits;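 active = inhibition above the campaign mean inhibition over all tested compounds plus 3 SD, cut at about 28% in these data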;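 note: 0% = plate median of test compound wells and 100% = 2 mM ZnCl2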
EBNA-1 inhibitor = blocks EBNA-1 binding to DNA; EBNA-1 DNA binding, fluorescence polarization; inhibition, % at 14.8 µM; 300,000 compounds, 0.34% hits; AID 1950; in the data active = inhibition above about 28%
PfGluPho conf = PfG6PD inhibition, single-dose confirmed; shares compounds with PfGluPho inh; recombinant PfGluPho, NADPH-diaphorase-resazurin fluorescence; inhibition, % at 20 µM; 2,400 compounds, 34% hits;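 active = inhibition of at least 50% at 20 µM in any single replicate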;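 note: 0% = DMSO with substrate and 100% = DMSO lacking glucose-6-phosphate substrate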
Diaphorase 10uM = inhibits diaphorase or oxidizes, flagging false PfG6PD hits; diaphorase-coupled resazurin reduction, fluorescence, NADPH 10 uM; shares compounds with PfGluPho inh; inhibition, % at 20 µM; AID 504862; 820 compounds, 39% hits;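 active = average inhibition reaching 50% or more with the compound at 20 µM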;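 note: resorufin red fluorescence formed as diaphorase reduces resazurin using NADPH; 0% = DMSO with enzyme and 100% = DMSO without enzyme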
Diaphorase 30uM = diaphorase inhibition or oxidation at 30 uM NADPH. shares compounds with PfGluPho inh. Diaphorase/resazurin coupled assay, resorufin fluorescence. inhibition, % at 20 µM. 820 compounds, 29% hits;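 active = inhibition averaging 50% or more, tested at 20 µM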;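 note: 0% = DMSO with enzyme and 100% = DMSO wells lacking diaphorase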
The depositor's hits bear a star; nt = no result shown.

SMILES	Apaf-1 inh	ZTA DNA inh	PfGluPho inh	UBC13 inh	PfM18AAP inh	EBNA-1 inhibitor	PfGluPho conf	others
O=C(Nc1ccccc1)c1cc2ccccc2c(=O)s1	10	-18	29	-4	4	-14	nt
Cc1ccc(NS(=O)(=O)c2cccc(C(=O)N(C)Cc3cccs3)c2)cc1	15	-2	3	5	nt	3	nt
Cc1cc(C)c(S(=O)(=O)N2CCCOC2CNC(=O)C(=O)NCc2cccs2)c(C)c1 (stereo unspecified)	0	1	6	-6	4	5	nt
O=C(COc1cccc2ccccc12)Nc1cc(Cl)ccc1C(=O)O	-8	-1	105*	-4	1	6	69*	Diaphorase 10uM=60*;Diaphorase 30uM=59*
CN(C)S(=O)(=O)c1ccc(NC(=O)CN2CCN(c3ccccn3)CC2)cc1	-5	10	3	7	-6	8	nt
ONC(=Nc1ccccc1Cl)c1ccccc1Cl	4	-6	68*	-2	13	-3	41
CC(C(=O)Nc1ccc(OCc2ccccc2)cc1)N1CCCC1 (stereo unspecified)	-3	8	-4	-5	7	-2	nt
CCOc1ccccc1/C=N/NC(=O)c1ccc(Cn2cc([N+](=O)[O-])cn2)o1	11	8	61*	-5	8	11	35
C=CC(=O)N1C/C(=C/c2ccc(F)cc2)C(=O)/C(=C\c2ccc(F)cc2)C1	nt	nt	62*	nt	nt	nt	14
C/C(=N\Nc1cccc([N+](=O)[O-])c1)c1ccccc1O	10	-38	58	-1	10	-11	nt
COc1cc(OC)c(C2CC(=O)N3CN(C)CSC3=C2C#N)cc1OC (stereo unspecified)	14	10	61*	-7	19	17	34
COc1ccccc1N(CC(=O)NCCSCc1cccc(C)c1)S(=O)(=O)c1ccccc1	30	16	7	6	0	-2	nt
Cc1c(/C=C/C(=O)c2ccccc2)cnn1C	17	4	9	-8	5	10	nt
COc1ccc(CNC(=O)c2sc(=S)n(-c3ccccc3)c2N)cc1	3	-9	61*	-5	-10	0	41
CC/C(=C\c1ccc(N(C)C)cc1)c1ccncc1	nt	nt	7	nt	nt	nt	nt
c1ccc(-c2ccc(C3=Nn4c(Cn5nnc6ccccc65)nnc4SC3)cc2)cc1	27	-8	72*	-24	13	13	13
Nc1ncnc2[nH]c(=S)[nH]c12	nt	nt	29	nt	nt	nt	nt
CCOC(=O)C1C(=O)C=C(/C=C/c2ccc(N(C)C)cc2)CC1c1ccccc1 (stereo unspecified)	7	-2	8	-66	3	-3	nt
CCOC(=O)Cc1cc(=O)n2[nH]c(C(C)(C)C)cc2n1	-15	8	78*	4	-1	12	76*	Diaphorase 10uM=64*;Diaphorase 30uM=46
CCCOC(=O)c1c(NC(=O)C2CCCO2)sc(C(=O)OC)c1C (stereo unspecified)	7	0	59*	0	39*	-7	21
COc1ccccc1S(=O)(=O)Nc1ccc2cn[nH]c2c1	-13	-9	-8	2	-6	2	nt
CCOc1cc(CNc2cccc3ccccc23)cc(Br)c1OCC(=O)NC(C)(C)C	23	-5	25	-11	-6	4	nt
O=C(Nc1ccc(CN2CCS(=O)(=O)CC2)cc1)c1ccc(Cl)cc1	-16	16	10	1	0	2	nt
Cc1ccc(-c2c(C(=O)N/N=C/c3ccsc3)nnn2-c2nonc2N)cc1	11	-10	82*	-6	1	-6	54*	Diaphorase 10uM=46;Diaphorase 30uM=47
Oc1ccccc1C=NNc1nc2ccccc2s1	nt	nt	-18	nt	nt	nt	nt
SMILES	Apaf-1 inh	ZTA DNA inh	PfGluPho inh	UBC13 inh	PfM18AAP inh	EBNA-1 inhibitor	PfGluPho conf	others
O=C(c1ccncc1)c1ccc(N2CCN(C3CC(=O)N(Cc4cccs4)C3=O)CC2)cc1 (stereo unspecified)	-4	6	-5	2	2	4	nt
Cc1ccc(/C=C/C(=O)N2CCN(S(=O)(=O)/C=C/c3ccccc3)CC2)o1	-11	-5	63*	7	-73	1	15
Cn1c2ccccc2c(=O)c2cc(C#CC3(O)CCCCC3)ccc21	24	0	62*	4	4	12	35
NC(=S)N/N=C/c1c[nH]c2ccccc12	-19	6	22	-6	22	10	nt
CC(C)Cc1nnc(NC(=O)CSc2nc(O)c(-c3ccccc3)c(=O)[nH]2)s1	13	3	-16	-8	10	-10	nt
Cc1ccnc(NCc2cc(Cl)ccc2O)c1	nt	nt	34	nt	nt	nt	nt
O=C(Cc1cccc2ccccc12)N/N=C/c1ccc(Sc2nc3ccccc3s2)o1	21	-12	74*	-9	6	-2	6
Cc1nc(NC(=O)c2ccc(Cl)cc2)sc1Cc1ccc2c(c1)OCO2	20	-2	60*	-2	28	9	29
COc1cccc(/C=N/Nc2nc(-c3cccnc3)nc3ccccc23)c1	4	-6	15	11	-5	1	nt
COc1cc([N+](=O)[O-])ccc1-c1ccc(/C=N/NC(=O)OC(C)(C)C)o1	0	5	11	-55	6	-6	nt
CCOC(=O)CN1NC2(CCCCC2)NC1=S	11	-6	21	-8	12	-16	nt
O=C(O)c1ccc2cccc(O)c2n1	-20	4	66*	-23	6	4	32
COc1ccccc1-n1c(=S)[nH]c2c(sc(=S)n2-c2ccccc2)c1=O	4	9	63*	-7	2	5	12
Cc1cccc(-n2ncc3c(NC4CCCCC4)ncnc32)c1	11	-10	66*	17	1	2	7
Cc1ccc(NC(=O)C2Cc3ccccc3CN2C(=O)c2ccccc2)cc1Cl (stereo unspecified)	23	-2	94*	3	7	2	32
CCc1ccccc1N1CC(C(=O)N2Cc3ccccc3CC2C(N)=O)CC1=O (stereo unspecified)	1	nt	-6	-18	nt	nt	nt
Cc1ccc(/C=C/C(=O)OCC(=O)c2ccc3c(c2)NC(=O)CO3)o1	3	nt	71*	10	nt	nt	-9
CCOc1cccc2sc(N(CCCN(C)C)C(=O)c3ccc(C(=O)c4ccccc4)cc3)nc12	18	-22	14	29	2	3	nt
